Where “and” joins values, the source holds several entries; their conditions need not be identical. Equal entries are not always repeated.
What was measured:
[1] = target: T1, 5-hydroxytryptamine receptor 1A (Homo sapiens, UniProt P08908); experiment: Displacement of [3H]-8-OH-DPAT from human 5-HT1A receptor expressed in HEK293 cell membranes assessed as inhibition constant incubated for 1 hr by Microbeta plate reader based analysis; design: species or system Membrane
T1 sequence (P08908 whole entry): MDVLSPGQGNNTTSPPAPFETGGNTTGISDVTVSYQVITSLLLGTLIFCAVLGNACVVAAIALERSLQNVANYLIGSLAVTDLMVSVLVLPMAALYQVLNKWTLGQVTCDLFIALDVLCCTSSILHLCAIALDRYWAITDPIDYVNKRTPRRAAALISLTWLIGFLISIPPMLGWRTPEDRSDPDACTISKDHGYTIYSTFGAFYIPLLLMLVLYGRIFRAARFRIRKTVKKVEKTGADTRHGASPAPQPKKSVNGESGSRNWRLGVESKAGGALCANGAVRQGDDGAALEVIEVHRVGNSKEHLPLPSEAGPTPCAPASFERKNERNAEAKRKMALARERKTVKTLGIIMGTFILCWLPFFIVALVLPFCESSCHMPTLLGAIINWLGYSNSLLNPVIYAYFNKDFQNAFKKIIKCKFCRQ

HepG2 = experiment: Cytotoxicity against human HepG2 cells assessed as reduction in cell viability at 100 uM incubated for 72 hrs by MTS assay; format: toxicity, cell-based; details: hepg2, 72 h
Procedure, shortened: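 HepG2 hepatoma cells exposed 72 h to compounds at 1, 10, 50 and 100 μM; doxorubicin 1 μM as positive control, 1% DMSO in growth medium as negative control. Viability read by MTS assay, absorbance 490 nm.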

[2] = Effect on Wistar rat memory assessed as total exploratory time in T2 session at 0.3 mg/kg, ip measured after 60 mins by novel object recognition test (reference value: 31.86 +/- 2.15 sec); format: toxicity, organism-based; details: in vivo, 1 h
Procedure, shortened: (§1)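 Rats given compound i.p. (2 mL/kg; vehicle 1% Tween 80) 60 min before T1 familiarization phase, without MK-801; doses 0.1–3 mg/kg. T2 recognition session 3 min; discrimination index (EB − EA)/(EA + EB) and total exploration time of both objects recorded; n = 6–8; mean ± SEM, one-way ANOVA/Bonferroni.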

Rattus norvegicus [3] = experiment: Reversal of MK-801 induced memory impairment in Wistar rat assessed as total exploratory time at 0.1 mg/kg, ip pretreated for 30 mins followed by MK-801 administration and measured after 30 mins by novel object recognition test (reference value: 39.29 +/- 3.44 sec); format: functional; details: time 60 min, 1 h
Rattus norvegicus [4] = experiment: Reversal of MK-801 induced memory impairment in Wistar rat assessed as total exploratory time at 0.3 mg/kg, ip pretreated for 30 mins followed by MK-801 administration and measured after 30 mins by novel object recognition test (reference value: 39.29 +/- 3.44 sec); format: functional; details: time 60 min, 1 h
Rattus norvegicus [5] = experiment: Reversal of MK-801 induced memory impairment in Wistar rat assessed as total exploratory time at 1 mg/kg, ip pretreated for 30 mins followed by MK-801 administration and measured after 30 mins by novel object recognition test (reference value: 39.29 +/- 3.44 sec); format: functional; details: time 60 min
[6] = target: 5-hydroxytryptamine receptor 7 (Homo sapiens, UniProt P34969); experiment: Displacement of [3H]-5-CT from human 5-HT7 receptor expressed in HEK293 cell membranes assessed as inhibition constant incubated for 1 hr by Microbeta plate reader based analysis; design: species or system Membrane
5-hydroxytryptamine receptor 7, sequence (P34969 whole entry): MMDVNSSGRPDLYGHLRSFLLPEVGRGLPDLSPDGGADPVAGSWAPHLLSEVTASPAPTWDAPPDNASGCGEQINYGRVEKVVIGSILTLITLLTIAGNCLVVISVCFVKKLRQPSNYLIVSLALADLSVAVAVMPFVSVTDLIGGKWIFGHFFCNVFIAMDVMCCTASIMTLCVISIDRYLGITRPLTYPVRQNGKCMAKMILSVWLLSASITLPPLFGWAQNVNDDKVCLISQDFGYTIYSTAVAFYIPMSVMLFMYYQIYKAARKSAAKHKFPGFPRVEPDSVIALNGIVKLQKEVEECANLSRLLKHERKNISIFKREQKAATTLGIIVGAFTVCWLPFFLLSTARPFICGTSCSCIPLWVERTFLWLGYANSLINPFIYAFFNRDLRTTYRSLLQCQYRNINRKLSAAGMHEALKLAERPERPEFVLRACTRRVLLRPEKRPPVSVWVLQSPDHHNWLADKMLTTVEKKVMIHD

[7] = Effect on Wistar rat memory assessed as total exploratory time in T2 session at 1 mg/kg, ip measured after 60 mins by novel object recognition test (reference value: 31.86 +/- 2.15 sec); format: toxicity, organism-based; details: in vivo, 1 h; procedure, shortened: as §1
Rattus norvegicus [8] = experiment: Reversal of MK-801 induced memory impairment in Wistar rat assessed as total exploratory time at 3 mg/kg, ip pretreated for 30 mins followed by MK-801 administration and measured after 30 mins by novel object recognition test (reference value: 39.29 +/- 3.44 sec); format: functional; details: time 60 min, 1 h
[9] = Permeability of compound at 200 uM incubated for 5 hrs by PAMPA assay; format: ADME; details: read-out: permeability
[10] = Effect on Wistar rat memory assessed as total exploratory time in T2 session at 0.1 mg/kg, ip measured after 60 mins by novel object recognition test (reference value: 31.86 +/- 2.15 sec); format: toxicity, organism-based; details: in vivo, 1 h; procedure, shortened: as §1
D(2) dopamine receptor = D(2) dopamine receptor (Homo sapiens, UniProt P14416); experiment: Displacement of [3H]-raclopride from human D2 receptor expressed in HEK293 cell membranes assessed as inhibition constant incubated for 1 hr by Microbeta plate reader based analysis; design: species or system Membrane
D(2) dopamine receptor, sequence (P14416 whole entry): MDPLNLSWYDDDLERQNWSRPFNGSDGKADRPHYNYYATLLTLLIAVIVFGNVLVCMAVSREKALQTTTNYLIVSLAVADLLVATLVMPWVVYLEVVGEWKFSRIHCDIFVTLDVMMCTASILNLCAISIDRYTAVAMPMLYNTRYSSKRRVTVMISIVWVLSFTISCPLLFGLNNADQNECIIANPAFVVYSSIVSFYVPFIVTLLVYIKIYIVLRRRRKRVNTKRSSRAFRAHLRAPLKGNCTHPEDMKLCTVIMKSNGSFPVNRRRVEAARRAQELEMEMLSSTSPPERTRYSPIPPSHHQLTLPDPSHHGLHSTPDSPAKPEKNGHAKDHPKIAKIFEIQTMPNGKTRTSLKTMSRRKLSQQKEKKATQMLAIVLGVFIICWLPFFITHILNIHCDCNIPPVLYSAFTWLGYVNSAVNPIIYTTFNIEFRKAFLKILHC

[11] = Effect on Wistar rat memory assessed as total exploratory time in T2 session at 3 mg/kg, ip measured after 60 mins by novel object recognition test (reference value: 31.86 +/- 2.15 sec); format: toxicity, organism-based; details: in vivo, 1 h; procedure, shortened: as §1
[12] = target: 5-hydroxytryptamine receptor 2A (Homo sapiens, UniProt P28223); experiment: Displacement of [3H]-ketanserin from human 5-HT2A receptor expressed in HEK293 cell membranes assessed as inhibition constant incubated for 1 hr by Microbeta plate reader based analysis; design: species or system Membrane
5-hydroxytryptamine receptor 2A, sequence (P28223 whole entry): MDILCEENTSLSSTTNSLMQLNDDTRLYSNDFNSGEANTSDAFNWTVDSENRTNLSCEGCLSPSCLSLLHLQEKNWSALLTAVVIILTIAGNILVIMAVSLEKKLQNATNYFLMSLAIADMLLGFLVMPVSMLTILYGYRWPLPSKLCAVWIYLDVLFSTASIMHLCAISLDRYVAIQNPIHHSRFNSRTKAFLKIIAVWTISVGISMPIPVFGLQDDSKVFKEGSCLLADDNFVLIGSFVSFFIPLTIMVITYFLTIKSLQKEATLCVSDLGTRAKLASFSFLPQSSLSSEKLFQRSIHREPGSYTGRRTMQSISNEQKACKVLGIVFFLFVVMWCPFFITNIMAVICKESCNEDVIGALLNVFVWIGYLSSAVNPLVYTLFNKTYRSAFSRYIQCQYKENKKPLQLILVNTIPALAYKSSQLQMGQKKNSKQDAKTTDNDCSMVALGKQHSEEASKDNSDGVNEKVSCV

[13] = Metabolic stability at phase II in rat liver microsomes assessed as compound remaining at 50 uM preincubated for 5 mins followed by UDPGA and NADPH addition and measured after 1 hr by LC-MS analysis; format: ADME, Microsome; details: time 65 min, read-out: Stability
[14] = Aqueous solubility of compound at 10 mg boiled for 5 mins and incubated overnight by UV spectroscopy; format: physicochemical; details: aqueous medium

- Ki [1]: 3.04 µM
- Ki [6]: 11.5 µM
- Papp at 5 h, 200 µM [9]: 20.6 ×10⁻⁶ cm/s
- Ki (D(2) dopamine receptor): 1630 nM
- Ki [12]: 573 nM
- remaining at 1 h, 50 µM [13]: 82.6%
- solubility at 5 min [14]: 79 µg/mL and 217 µM
Structure (SMILES): CCC(Oc1cc(F)ccc1F)c1nc(N)nc(N2CCN(C)CC2)n1 (stereo unspecified)
- Activity (HepG2): Non-Toxic
- Time [2]: 34.63 s
- Time (Rattus norvegicus [3]): 33.25 s
- Time (Rattus norvegicus [4]): 31 s
- Time (Rattus norvegicus [5]): 32.57 s
- Time [7]: 39.38 s
- Time (Rattus norvegicus [8]): 27.75 s
- Time [10]: 38.29 s
- Time [11]: 31.63 s
